In brackets after ≈: the same amount, converted by molar mass. A value given as a limit tells only on which side of the number the result lay.

Our source for the MIC and logP values is ChEMBL document CHEMBL1135682, “Synthesis and antimycobacterial activity of pyrazine and quinoxaline derivatives” (J Med Chem, 2002).

Series [1] in a line: Minimum inhibitory concentration against Mtb H37Rv using Middlebrook 7H9 with glycerol and OADC enrichment. The series is classed as functional. To be noted: Mycobacterium tuberculosis.
Series [2] in a line: Minimum inhibitory concentration against MAC NJ211 using Middlebrook 7H9 with glycerol and OADC enrichment. The series is classed as functional. To be noted: Mycobacterium avium. An outline of the steps: (§1)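 Run in-house in Middlebrook 7H9 broth with glycerol and OADC enrichment, pH 6.6, against Mtb H37Ra or M. avium; the M. avium strains came from the National Jewish Center, Denver. Ethambutol served as a reference drug. The read-out is the MIC.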

Series [3] can be described thus: Minimum inhibitory concentration against Mtb H37Ra using Middlebrook 7H9 with glycerol and OADC enrichment. The format is functional. The conditions noted are these: Mycobacterium tuberculosis. In a few lines: as §1
Series [4] can be described thus: Partition coefficient was evaluated using method of Morgiuchi et al. The series is classed as physicochemical. The conditions noted are these: octanol/water; read-out: mLog P.

As for `O=C(OCc1ccccc1)c1cnccn1`, the MIC in series [1] was > 6.25 µg/mL; in series [2] it was > 128 µg/mL; in series [3], 16 µg/mL (≈ 74.7 µM). The logP in series [4] was determined as 0.94.

As to `O=C(O)c1cnc2ccccc2n1`, the MIC in series [2] and in series [3] was > 128 µg/mL in each case.

For the compound `O=C(OCc1ccc([N+](=O)[O-])cc1)c1ccccn1`, the figures for the MIC in series [1], in series [2] and in series [3] were > 6.25 µg/mL, > 128 µg/mL and 128 µg/mL (≈ 496 µM), respectively. In addition, the logP in series [4] was determined as 2.29.

With `O=C(OCc1ccc([N+](=O)[O-])cc1)c1cnccn1`, the MIC was 6.25 µg/mL (≈ 24.1 µM) in series [1], > 128 µg/mL in series [2] and 128 µg/mL (≈ 494 µM) in series [3]. For the same compound, the logP in series [4] is 0.99.

With `O=C(OCc1ccccc1[N+](=O)[O-])c1cnccn1`, the MIC in series [1] is > 6.25 µg/mL; in series [2], > 128 µg/mL; in series [3], 64 µg/mL (≈ 247 µM). Besides, in series [4], the logP was 0.99.

For `CCCCCCCCOC(=O)c1cnc2ccccc2n1`, the minimal inhibitory concentration (MIC) is > 6.25 µg/mL in series [1], 128 µg/mL (≈ 447 µM) in series [2] and 128 µg/mL (≈ 447 µM) in series [3]. In series [4], the logP came to 2.61.

Turning to `CC(=O)OCc1ccc([N+](=O)[O-])cc1`, the MIC in series [1] is > 6.25 µg/mL; in series [2] it was > 128 µg/mL; in series [3], > 128 µg/mL. In series [4], the logP was 2.02.

Regarding `O=C(OCc1ccccc1[N+](=O)[O-])c1cnc2ccccc2n1`, the MIC in series [1] is > 6.25 µg/mL; in series [2], > 128 µg/mL; in series [3], > 128 µg/mL. Also, in series [4], the logP is 2.27.

Consider `CC(=O)Oc1ccc(COC(=O)c2cnc3ccccc3n2)cc1`, for which the MIC in series [1] was 6.25 µg/mL (≈ 19.4 µM); in series [2], 16 µg/mL (≈ 49.6 µM); in series [3] it was 0.5 µg/mL (≈ 1.55 µM). Moreover, the logP in series [4] worked out at 2.15.

Consider `COC(=O)c1cnc2ccccc2n1`, for which the MIC in series [1] was > 6.25 µg/mL; in series [2] it was > 128 µg/mL; in series [3] it was > 128 µg/mL. Moreover, the logP in series [4] turned out to be 0.84.

As to `O=C(OCc1ccc(C(F)(F)F)cc1)c1cnccn1`, the MIC in series [1] was > 6.25 µg/mL; in series [2] it was > 128 µg/mL; in series [3] it was 128 µg/mL (≈ 454 µM). The logP in series [4] turned out to be 1.87.

As for `NC(=O)c1cnc2ccccc2n1`, the MIC in series [1] was > 6.25 µg/mL; in series [2], > 128 µg/mL; in series [3] it was > 128 µg/mL. In addition, the logP in series [4] was found to be 0.13.

As for `CCCCCCC(C)OC(=O)c1cnc2ccccc2n1` (configuration not stated), the MIC is > 6.25 µg/mL in series [1], 128 µg/mL (≈ 447 µM) in series [2] and 64 µg/mL (≈ 223 µM) in series [3]. In addition, the logP in series [4] came to 2.7.

On to `CC(=O)Oc1ccc(COC(=O)c2ccccc2)cc1`, for which the MIC in series [1] was > 6.25 µg/mL; in series [2] it was 128 µg/mL (≈ 474 µM); in series [3], 16 µg/mL (≈ 59.2 µM). In series [4], the logP came out at 3.38.

`CCCOC(=O)c1cnc2ccccc2n1`: the MIC was 6.25 µg/mL (≈ 28.9 µM) in series [1], 128 µg/mL (≈ 592 µM) in series [2] and 64 µg/mL (≈ 296 µM) in series [3]. Also, the logP in series [4] was 1.41.

On to `O=C(O)c1cnccn1` [PYRAZINOIC ACID], for which the results for the MIC in series [2] and in series [3] were > 128 µg/mL and 64 µg/mL (≈ 516 µM), respectively.

With `CC(=O)OCc1ccc(OC(C)=O)cc1`, the MIC is 128 µg/mL (≈ 615 µM) in series [2] and 8 µg/mL (≈ 38.4 µM) in series [3]. Besides, the logP in series [4] was 2.03.

Turning to `NNC(=O)c1cnc2ccccc2n1`, the MIC in series [1] is > 6.25 µg/mL; in series [2], > 128 µg/mL; in series [3], 64 µg/mL (≈ 340 µM). Further, the logP in series [4] was found to be 0.16.

As to `O=C(OCc1ccc([N+](=O)[O-])cc1)c1cnc2ccccc2n1`, the figures for the MIC in series [1], in series [2] and in series [3] were > 6.25 µg/mL, > 128 µg/mL and > 128 µg/mL, respectively. For the same compound, in series [4], the logP was 2.27.

For the compound `CC(=O)Oc1ccc(COC(=O)c2cnccn2)cc1`, the MIC was 6.25 µg/mL (≈ 23 µM) in series [1], 16 µg/mL (≈ 58.8 µM) in series [2] and < 0.25 µg/mL in series [3]. For the same compound, the logP in series [4] amounted to 0.92.

`O=C(OCc1ccc([N+](=O)[O-])cc1)c1ccccc1`: in series [1], the MIC was > 6.25 µg/mL. For the same compound, the logP in series [4] worked out at 3.45.

One may read the MIC as the least concentration at which growth counts as inhibited.
